From ChEMBL document CHEMBL4334552, “Discovery of BMS-986260, a Potent, Selective, and Orally Bioavailable TGFβR1 Inhibitor as an Immuno-oncology Agent” (ACS Med Chem Lett, 2020)
pIC50: −log10 of the molar value. Activity calls are given as the source filed them. No cut-off for these calls is given here.

Tests used:
[1] = Half life in Sprague Dawley rat at 5 mg/kg, iv; format: ADME, organism-based; details: in vivo
Method in brief: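 Male Sprague–Dawley rats (n = 3) dosed iv at 5 mg/kg as a PEG400 solution, alongside a 10 mg/kg oral arm. Half-life was derived from the iv profile.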

[2] = Efflux ratio of permeability in human Caco2 cells; format: ADME, cell-based; details: Caco-2
[3] = Half life in human liver microsomes in presence of NADPH; format: ADME, Microsome
[4] = Metabolic stability of compound in human liver microsomes assessed as compound remaining; format: ADME, Microsome
[5] = Cardiovascular toxicity in dog assessed as valvulo-pathy at 5 mg/kg, po for 10 days; format: organism-based, Canis lupus familiaris; details: in vivo, 240 h
Method in brief: (§1)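 Exploratory toxicology studies of 10 days with daily oral dosing in rats and dogs. Cardiovascular findings, including valvulopathy and aortic pathology, were assessed.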

MC-38 [6] = test: Antitumour activity against mouse MC38 cells allografted in C57Bl/6 mouse assessed as tumour growth upto 15 mg/kg, po qd for 28 days by digital caliper analysis; format: functional, organism-based
Method in brief: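 C57/BL6 mice bearing subcutaneous right-flank MC38 tumors (0.1 mL of 1 × 10^7 cells/mL) were randomized at about 100 mm3. Monotherapy was given orally once daily for 28 days at up to 15 mg/kg.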

[7] = Oral bioavailability in Beagle dog at 5 mg/kg; format: ADME, organism-based, Canis lupus familiaris; details: in vivo
Method in brief: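 Male Beagle dogs (n = 2) were pretreated with pentagastrin and dosed iv at 1 mg/kg and po at 5 mg/kg. The oral vehicle was 5% ethanol, 45% PEG400 and 50% 25 mM acetate buffer pH 4.0. The iv vehicle was 5:45:50 EtOH/PEG400/saline at 1 mL/kg.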

[8] = Cardiovascular toxicity in rat assessed as aortic pathology at 1 mg/kg, po for 10 days; format: organism-based; details: in vivo, 240 h; method in brief: as §1
[9] = Half life in dog hepatocytes; format: ADME, cell-based, Canis lupus familiaris, Hepatocyte
[10] = Total AUC in Sprague Dawley rat at 5 mg/kg, iv; format: ADME, organism-based; set-up: dose 5 mg/kg, route intravenous, time AUCmax; details: in vivo
Method in brief: (§2)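 Male Sprague–Dawley rats (n = 3) received a PEG400 solution iv at 5 mg/kg and po at 10 mg/kg.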

[11] = Half life in rat hepatocytes; format: ADME, cell-based, Hepatocyte
[12] = Total AUC in Sprague Dawley rat at 10 mg/kg, po; format: ADME, organism-based; set-up: dose 10 mg/kg, route oral, time AUCmax; details: in vivo; method in brief: as §2
PXR = molecular target: T1, PXR (Homo sapiens, UniProt O75469); test: Activation of PXR (unknown origin) relative to control
T1 sequence (O75469 whole entry): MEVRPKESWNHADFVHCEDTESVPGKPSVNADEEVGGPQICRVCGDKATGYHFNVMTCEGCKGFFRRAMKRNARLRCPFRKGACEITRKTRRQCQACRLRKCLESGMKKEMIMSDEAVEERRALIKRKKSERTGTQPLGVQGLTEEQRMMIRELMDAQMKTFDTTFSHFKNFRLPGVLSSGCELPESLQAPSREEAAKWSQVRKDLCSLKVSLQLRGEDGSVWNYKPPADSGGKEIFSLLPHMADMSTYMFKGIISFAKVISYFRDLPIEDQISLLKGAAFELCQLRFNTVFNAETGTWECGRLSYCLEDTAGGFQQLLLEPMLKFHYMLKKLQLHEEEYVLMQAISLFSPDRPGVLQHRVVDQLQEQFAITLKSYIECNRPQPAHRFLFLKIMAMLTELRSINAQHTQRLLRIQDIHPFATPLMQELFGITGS

MC-38 [13] = test: Antitumour activity against mouse MC38 cells allografted in C57Bl/6 mouse assessed as reduction in tumour growth at 3.75 to 15 mg/kg, po qd for 28 days cotreated with anti-PD1 at 10 mg/kg, ip every 4 days for 3 doses by digital caliper analysis; format: functional, organism-based
Method in brief: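 C57/BL6 mice received 0.1 mL of MC38 cells (1 × 10^7 cells/mL) subcutaneously in the right flank. Mice were randomized at about 100 mm3, typically day 5. Oral dosing was once daily for 28 days at 3.75, 7.5 or 15 mg/kg. Anti-PD-1 was given at 10 mg/kg IP every 4 days for three doses. Isotype IgG1 MOPC-21 served as control on the same schedule.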

[14] = Metabolic stability of compound in mouse liver microsomes assessed as compound remaining; format: ADME, Microsome
[15] = Protein binding in mouse serum assessed as unbound fraction; format: ADME, cell-free
[16] = Tmax in Sprague Dawley rat at 10 mg/kg, po; format: ADME, organism-based; details: in vivo; method in brief: as §2
Salmonella typhimurium = test: Genotoxicity against Salmonella typhimurium by Ames test; format: toxicity, organism-based; details: salmonella enterica subsp. enterica serovar typhimurium
Mus musculus = test: Antitumor activity in compound-mediated tumor cured C57Bl/6 mouse allografted with mouse MC38 cells assessed as tumor growth following rechallenge with newly implanted mouse LL2 cells treated at 3.75 to 15 mg/kg, po qd for 28 days and cotreated with anti-PD1 at 10 mg/kg, ip every 4 days for 3 doses prior to LL2 cells rechallenge by digital caliper analysis; format: functional, organism-based
Method in brief: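 Mice cured by oral dosing plus anti-PD-1 (10 mg/kg IP, every 4 days, three doses) were re-implanted with MC38 or LL2 cells. Tumor growth was compared with naive mice.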

[17] = Metabolic stability of compound in rat liver microsomes assessed as compound remaining after 10 mins; format: ADME, Microsome; details: read-out: Stability
Cytochrome P450 2C19 = Cytochrome P450 2C19 (Homo sapiens, UniProt P33261); test: Induction of recombinant CYP2C19 (unknown origin) up to 24 microM; format: ADME; details: recombinant enzyme
Cytochrome P450 2C19, sequence (P33261 whole entry): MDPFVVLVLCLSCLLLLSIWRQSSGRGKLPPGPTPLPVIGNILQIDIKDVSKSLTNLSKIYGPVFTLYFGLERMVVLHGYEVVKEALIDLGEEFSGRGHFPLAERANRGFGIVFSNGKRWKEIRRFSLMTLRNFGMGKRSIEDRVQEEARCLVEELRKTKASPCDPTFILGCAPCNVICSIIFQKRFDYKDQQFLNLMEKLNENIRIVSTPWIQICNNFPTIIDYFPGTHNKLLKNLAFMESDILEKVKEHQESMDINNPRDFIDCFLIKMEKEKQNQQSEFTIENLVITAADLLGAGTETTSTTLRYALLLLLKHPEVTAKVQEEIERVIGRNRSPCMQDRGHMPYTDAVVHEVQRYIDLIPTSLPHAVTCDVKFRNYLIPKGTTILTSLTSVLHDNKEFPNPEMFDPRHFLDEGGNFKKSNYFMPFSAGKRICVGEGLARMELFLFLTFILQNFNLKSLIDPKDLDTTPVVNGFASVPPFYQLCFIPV

TGF-beta receptor type-1 = molecular target: T2, TGF-beta receptor type-1 (Homo sapiens, UniProt P36897); test: Inhibition of TGFBR1 in TGFbeta-stimulated human NHLF cells assessed as reduction in SMAD2 nuclear translocation
T2 sequence (P36897 whole entry): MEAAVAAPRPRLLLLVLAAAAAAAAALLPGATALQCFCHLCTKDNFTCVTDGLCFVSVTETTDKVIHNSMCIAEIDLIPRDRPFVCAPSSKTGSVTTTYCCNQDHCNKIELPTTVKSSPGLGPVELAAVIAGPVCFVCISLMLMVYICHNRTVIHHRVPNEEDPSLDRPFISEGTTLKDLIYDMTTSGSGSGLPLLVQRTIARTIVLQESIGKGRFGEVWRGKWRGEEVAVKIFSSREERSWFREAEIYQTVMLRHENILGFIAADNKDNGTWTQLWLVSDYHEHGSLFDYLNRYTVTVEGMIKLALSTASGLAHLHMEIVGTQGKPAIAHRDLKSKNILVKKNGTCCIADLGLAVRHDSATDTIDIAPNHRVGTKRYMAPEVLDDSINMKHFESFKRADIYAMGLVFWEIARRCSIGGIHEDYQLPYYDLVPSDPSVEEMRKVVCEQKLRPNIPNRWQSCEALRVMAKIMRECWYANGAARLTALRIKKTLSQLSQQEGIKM

[18] = Half life in mouse liver microsomes in presence of UGT/UDPGA; format: ADME, Microsome

**Q.** Which results are given for `N#Cc1cnc2ccc(-c3c(-c4ccc(F)c(Cl)c4)ncn3CCO)nn12`?
**A.** half-life [1]: 5.7 h; efflux ratio [2]: 2.5; half-life [3]: 0.383 h; Stability [4]: 77%; Activity [5]: Toxic; inhibition (MC-38 [6]): inactive; bioavailability [7]: 93%; Activity [8]: Toxic; half-life [9]: 1.03 h; AUC [10]: 39.6 µM·h; half-life [11]: 5.33 h; AUC [12]: 90.8 µM·h; Emax (PXR): 44%; inhibition (MC-38 [13]): Active; Stability [14]: 81%; fraction unbound [15]: 0.12; Tmax [16]: 1.1 h; Activity (Salmonella typhimurium): Non-Toxic; Activity (Mus musculus): inactive; remaining at 10 min [17]: 91%; Activity (Cytochrome P450 2C19): Not Active; pIC50 (TGF-beta receptor type-1): 6.72; half-life [18]: > 2 h
